Compound activity (PubChem BioAssay)
Sampled rows, rich in hits. Any-hit rate of the full collection: about 2.6%.
OXTR potentiate: potentiators of human oxytocin receptor; P30559; CHO-OTR cells, Fluo-8 calcium fluorescence, potentiator mode; 0% = oxytocin EC15, 100% = EC100; activation, % at 3 µM; 320,000 compounds, 0.061% hits; AID 2445;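 active = activation above that plate's cutoff, the mean activation of tested compounds plus 3 SD, cut at about 6.6% in these data, passing the limit was not always enough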;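 also: 100% uses oxytocin at 75 nM as the full agonist control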
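Material: CHO-OTR cells, human receptor; compound dosing: single dose, 3.0 µM nominal final compound concentration; schedule: 6 min compound pre-incubation at room temperature, 100 s kinetic read; measured by: kinetic Fluo-8 calcium fluorescence; read-out basis: % activation vs EC15 and EC100 oxytocin; controls: EC15 oxytocin alone as 0%, 75 nM oxytocin as 100%; replicates: singlicate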
OX1R antag-1: blocks the human orexin 1 receptor; AID 485270; inhibition, % at 6.6 µM; 330,000 compounds, 1.8% hits; OX1R-expressing cells, FRET antagonist read-out; O43613; in the data active = inhibition mostly above about 38%, no sharp cut-off; inactive = mostly below about 40%;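 also: 0% = agonist challenge alone and 100% = reference antagonist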
Target sequence (O43613 whole entry, looked up): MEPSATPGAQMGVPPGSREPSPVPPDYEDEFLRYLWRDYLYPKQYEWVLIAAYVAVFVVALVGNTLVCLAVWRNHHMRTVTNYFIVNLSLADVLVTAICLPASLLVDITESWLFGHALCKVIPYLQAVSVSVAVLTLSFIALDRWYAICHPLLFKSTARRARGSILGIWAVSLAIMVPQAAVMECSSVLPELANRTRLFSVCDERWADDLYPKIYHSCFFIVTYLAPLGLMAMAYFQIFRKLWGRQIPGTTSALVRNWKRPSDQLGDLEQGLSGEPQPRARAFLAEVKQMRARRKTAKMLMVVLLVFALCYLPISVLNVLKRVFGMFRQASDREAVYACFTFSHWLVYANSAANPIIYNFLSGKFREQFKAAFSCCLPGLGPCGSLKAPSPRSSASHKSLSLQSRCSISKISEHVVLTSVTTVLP
V1aR counter: V1a receptor agonism, counter-screen for OXTR agonists; P37288; CHO-V1R cells, Fluo-8 calcium fluorescence, agonist mode; 0% DMSO, 100% 3 nM vasopressin; activation, % at 3 µM; 320,000 compounds, 0.25% hits; AID 2797;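 active = activation above the mean activation of all tested compounds plus 3 SD, per screening run, cut at about 20% in these data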;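 also: signal is peak over basal fluorescence ratio across a 100 second FLIPR read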
CHO parental Ca: counter-screen: ATP calcium response change in parental CHO cells; parental CHO-K1, ATP-induced calcium, Fluo-8 fluorescence; inhibition, % at 5.6 µM; 330,000 compounds, 0.63% hits; AID 463079;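 active = inhibition above that plate's mean sample inhibition plus 3 SD, cut at about 26% in these data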;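 also: 0% = ATP-challenged DMSO wells and 100% = DMSO wells without ATP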
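material = parental CHO cells | also added = ATP as calcium-mobilizing challenge | dosing = single point at 5.6 µM | detection = intracellular calcium via Fluo-8 no-wash fluorescent dye | read-out = % inhibition | benchmarks = low control ATP plus DMSO, high control DMSO only | repeats = one well per compound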
OX1R antag-2: blocks the human orexin 1 receptor | inhibition, % at 5 µM | AID 434989 | 330,000 compounds, 0.43% hits | O43613 | CHO/OX1R cells, Fluo-8 calcium fluorescence, orexin A;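 active = inhibition above its plate's threshold, mean inhibition of all tested compounds on the plate plus 3 SD, cut at about 37% in these data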;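 also: 0% = orexin A challenge wells and 100% = SB-334867-A antagonist wells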
OXTR ag: activates the human oxytocin receptor | P30559 | CHO-OTR cells, Fluo-8 calcium fluorescence; normalized: DMSO 0%, oxytocin 100% | activation, % at 3 µM | 320,000 compounds, 0.32% hits | AID 2435;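 active = activation above the mean of all tested compounds plus 3 SD, cutoff set per screening run, cut at about 20% in these data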;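 also: peak over basal fluorescence ratio from a 100 s FLIPR kinetic read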
OX1R HTRF confirm: OX1R (human) antagonism, HTRF confirmed; shares compounds with OX1R antag-1; inhibition, % at 6.6 µM; OX1R-expressing cells, HTRF antagonist assay; 1,800 compounds, 49% hits; in the data active = inhibition above about 55%;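 also: CHO cells expressing OX1R stimulated with orexin A at about EC80; 0% = agonist challenge alone and 100% = reference antagonist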
CHO-K1 HTRF cnt: counter-screen: parental CHO-K1 HTRF response. shares compounds with OX1R antag-1. parental CHO-K1 cells, HTRF counterscreen. inhibition, % at 6.6 µM. 1,800 compounds, 48% hits; in the data active = inhibition above about 17%;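 also: 0% = agonist challenge with vehicle and 100% = vehicle alone without agonist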
An asterisk follows results filed as active; / = no result shown; + = active, no number.

SMILES | OXTR potentiate | OX1R antag-1 | V1aR counter | CHO parental Ca | OX1R antag-2 | OXTR ag | OX1R HTRF confirm | CHO-K1 HTRF cnt
O=C(COC(=O)c1ccc([N+](=O)[O-])s1)NCc1ccccc1 | -11 | 124* | 1 | -5 | -22 | 1 | 28 | 18*
CC(=O)N(C)C1=C(O)c2ccccc2C(=O)C1=O | -14 | 83* | 0 | -2 | -7 | 0 | 51 | 94*
CCN1CCN(CCCNC(=O)c2cc3cc4ccc(OC)cc4nc3o2)CC1 | -1 | 104* | -1 | -23 | -30 | -2 | 37 | 41*
CCOC(=O)/C(C#N)=C\C=C1C=CN(C)C=C1 | -13 | 100* | 17 | 6 | 3 | 16 | 51 | 62*
O=C1CN(S(=O)(=O)c2ccc([N+](=O)[O-])cc2)CC(=O)N1 | -10 | 77* | 0 | -8 | -7 | 1 | 40 | 66*
COc1ccc(N2CCN(CCNC(=O)CCS(=O)(=O)c3cccc4nsnc34)CC2)cc1 | -4 | 85* | 1 | -6 | -17 | -1 | 43 | 76*
CCOc1ccc(C(=O)OCC(=O)N2CCCC2)cc1 | -8 | 11 | 1 | 8 | 0 | 0 | / | /
O=[N+]([O-])c1ccc(-n2cnc3ccccc32)c([N+](=O)[O-])c1 | -4 | 107* | 1 | -6 | -13 | 0 | 39 | 45*
CCC(=O)OCCNc1cc(Sc2nccn2C)c2nonc2c1[N+](=O)[O-] | 0 | 122* | 0 | 30 | 34 | -1 | 63* | 90*
CCN(C(=O)COC(=O)C1CCN(S(=O)(=O)c2ccc(C)c(C)c2)CC1)C1CCCCC1 | -8 | 4 | 1 | -22 | -5 | -1 | / | /
O=C1N=C(N2CCCC2)S/C1=C\c1ccccc1 | -16 | 147* | 1 | -13 | -15 | -1 | 58* | 27*
Cc1ccc(O)c(NC(=O)c2cc(-c3ccccc3Cl)on2)c1 | -13 | 90* | 0 | -3 | 16 | 2 | 83* | 7
COc1ccc(NC(=S)Nc2ccc3nsnc3c2)cc1 | -8 | 88* | 2 | -15 | -28 | 2 | 44 | 40*
O=[N+]([O-])c1cccnc1N1CCOCC1 | -2 | 10 | 0 | 0 | 6 | 0 | / | /
Cc1ccc(-n2nc3c(c2NC(=O)c2ccco2)CS(=O)C3)cc1 (stereo not given) | -3 | 4 | 2 | -14 | -9 | 1 | / | /
COCC(C)NC(=O)c1cccc([N+](=O)[O-])c1 (stereo not given) | 15 | 127* | 1 | -1 | 2 | 0 | 19 | 19*
C=C(C)CNC(=S)N=Nc1c(O)[nH]c2ccc([N+](=O)[O-])cc12 | -3 | 34 | 0 | -10 | -14 | 0 | / | /
CC#CCN(Cc1ccco1)C(=O)c1ccc(OC2CCN(Cc3ccccn3)CC2)cc1 | -15 | 14 | 8 | -10 | -11 | 1 | / | /
CC(=O)Nc1ccc(NC(=O)C(C)OC(=O)C(C)SCC(=O)Nc2ccc(C)cc2)cc1 (stereo not given) | -11 | 82* | 0 | 11 | -1 | 1 | 75* | 3
Cc1ccc2ncc(NC(=O)c3ccc(F)cc3)c(=O)n2c1 | 0 | 91* | 0 | -1 | -19 | 1 | 29 | 33*
O=C(N/N=C/c1cccc([N+](=O)[O-])c1)c1cnccn1 | 0 | 106* | 2 | -2 | 9 | 1 | 43 | 61*
O=C(N/N=C/c1ccc([N+](=O)[O-])cc1)c1ccc2nc[nH]c2c1 | -8 | 114* | 1 | 0 | -6 | 0 | 37 | 41*
CCc1ccc(/C(C)=N\Nc2ccc([N+](=O)[O-])cc2)cc1 | -12 | 10 | 4 | 20 | 13 | 1 | / | /
CCC(=O)Nc1ccccc1Nc1cc(C#N)c(C#N)cc1[N+](=O)[O-] | 0 | + | 0 | -20 | -17 | 1 | 59* | 72*
COc1cc(NS(=O)(=O)c2c(C)[nH]c(C)c2C(=O)N2CCCCC2)cc(OC)c1OC | -3 | 17 | 1 | -17 | -7 | 0 | / | /
SMILES | OXTR potentiate | OX1R antag-1 | V1aR counter | CHO parental Ca | OX1R antag-2 | OXTR ag | OX1R HTRF confirm | CHO-K1 HTRF cnt
COc1ccc(Br)c(C(=O)N2CCN(S(=O)(=O)c3cccs3)CC2)c1 | 0 | 136* | 0 | -6 | -17 | 0 | 18 | 4
COc1ccc(NC(=O)c2ccc(-n3c(C)ccc3C)cc2)c(OC)c1 | -8 | 36 | 1 | -11 | 10 | -1 | / | /
N#Cc1c(NC(=O)c2ccc(Cn3cc(Br)cn3)o2)sc2c1CCCCC2 | -10 | 13 | 0 | -20 | -23 | 0 | / | /
CN(C)C(=O)c1ccc2c(c1[N+](=O)[O-])C(=O)c1ccccc1C2=O | 0 | 93* | 3 | -6 | -9 | 3 | 58* | 55*
O=C(CSc1nc2ccccc2[nH]1)Nc1cc(C(F)(F)F)ccc1N1CCOCC1 | -3 | 87* | 0 | -16 | 26 | 0 | 53 | 1
COc1ccc(CC(=O)Nc2nc(-c3ccc(F)c(F)c3)cs2)cc1 | -11 | 13 | 3 | 7 | -23 | 0 | / | /
O=C(CCC1CCCN(C(=O)c2ccsc2)C1)N1CCN(c2ccccn2)CC1 (stereo not given) | -2 | 7 | 1 | -24 | -27 | -1 | / | /
CCOC(=O)C1CCCN(c2ccc(NC(=O)c3snc4c(=O)[nH]cnc34)cc2)C1 (stereo not given) | -1 | 36 | 1 | -8 | -10 | 0 | / | /
O=C(CSc1nnc(-c2cccs2)n1Cc1ccco1)Nc1ccc2c(c1)OCO2 | -4 | 23 | 0 | -27 | -6 | -2 | / | /
COC(=O)c1c(C(=O)OC)c2ccccn2c1C(=O)c1ccc([N+](=O)[O-])cc1 | -13 | 17 | 2 | -15 | -22 | -2 | / | /
O=C(N/N=C/c1ccc(F)cc1)c1ccccc1 | -10 | 2 | 1 | -2 | -13 | 1 | / | /
Cc1ccc(NC(=O)CN2C(=O)NC3(CCCCC3)C2=O)cc1S(=O)(=O)N1CCOCC1 | 1 | 3 | 1 | -10 | 15 | 1 | / | /
CCOC(=O)c1cc2[nH]c3ccccc3c2[n+](-c2ccc([N+](=O)[O-])cc2)c1C | 0 | 114* | 0 | -9 | -8 | 0 | 53 | 75*
O=C(COc1cc(F)ccc1[N+](=O)[O-])NCC1CCCO1 (stereo not given) | -2 | 11 | 2 | 0 | -8 | 2 | / | /
O=C(NCc1ccccn1)Nc1cccc(Cl)c1 | -8 | 23 | 1 | -1 | -9 | 2 | / | /
